In PMC3528315 (The FASEB Journal, 2013):
“Also recorded” adds a separate entry of the source. Where two headings read alike, the source gives them in different places.

Columns and labels:
[1] = tested on: DA rats; conditions: cited from earlier work
[2] = tested on: circulating polyclonal anti-MBP Abs from DA rats; type: binding; conditions: SPR; DA rats immunized with MBP63–81
[3] = tested on: DA rats with EAE; experiment: EAE treatment with p1 as such or encapsulated in SUV / mSUV; type: in vivo, Dark Agouti (DA) rats; conditions: s.c.; mean disease score vs no treatment; p1 n=8, p1 SUV n=10, p1 mSUV n=9
[4] = tested on: DA rats with EAE; experiment: EAE treatment with mSUV-encapsulated MBP peptides, disease scores; type: in vivo, Dark Agouti (DA) rats; conditions: for disease course / therapeutic effect in words: 6 daily s.c. injections from d 7 after EAE induction, mean disease score; for delta: ranking of overall difference in MDS from the placebo group: ascending series, placebo = empty mSUV
[5] = tested on: Spinal cords of DA rats with EAE; experiment: Spinal cord histology, gliosis and demyelination; type: in vivo, Dark Agouti (DA) rats
Outline: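 Symptomatic EAE DA rats were dosed subcutaneously once daily for 6 d and followed for 28 d. Paraffin-embedded spinal cord sections were stained with hematoxylin–eosin and luxol fast blue and scored blind on 0–3 scales. Gliosis grades were mild (5–10 cells/focus), moderate (10–50 cells/focus) and severe (>50 cells/focus), and demyelination ran from none (0) to severe (3).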

[6] = tested on: autoAbs to full-length MBP; experiment: Serum anti-MBP autoAbs; type: in vivo, DA rats; conditions: ELISA, vs control/placebo group
Outline: (§1)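 Wells were coated overnight at 4°C with MBP or Trx-fused MBP peptides (10 μg/ml, 100 mM carbonate/bicarbonate, pH 9.0) and blocked with 2% BSA for 1 h at 37°C. Rat sera were diluted 100- to 50,000-fold in PBS-Tween/0.5% BSA, with 5 USP units/ml heparin for MBP, and incubated 1 h at 37°C. HRP anti-rat (1:4000, 1 h, 37°C) and TMB followed, with a phosphoric acid stop and OD₄₅₀ read-out.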

[7] = tested on: autoAbs to MBP epitope 81–103; experiment: Serum autoAbs; type: in vivo, DA rats; conditions: ELISA, vs control/placebo group
Outline: as §1

[8] = tested on: autoAbs to MBP epitope 146–170; experiment: Serum autoAbs; type: in vivo, DA rats; conditions: ELISA, vs control/placebo group
Outline: as §1

[9] = tested on: IL-2; experiment: Immunostaining of spinal cord for IL-2; type: in vivo, DA rats; conditions: immunohistochemistry
Outline: (§2)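 EAE DA rats with symptoms got single daily subcutaneous injections of liposome formulations, reference drug or placebo for 6 d and were followed for 28 d. Spinal cords were fixed, dehydrated and paraffin-embedded, and sections were immunostained for IL-2, IFNγ or BDNF per the antibody makers' protocols. Scoring was blinded, against nonimmunized rats and untreated EAE rats.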

[10] = tested on: IFNγ; experiment: Immunostaining of spinal cord for IFNγ; type: in vivo, DA rats; conditions: immunohistochemistry
Outline: as §2

[11] = tested on: BDNF; experiment: Immunostaining of CNS / spinal cord for BDNF; type: in vivo, DA rats; conditions: immunohistochemistry, vs placebo
Outline: as §2

[12] = tested on: regulatory Th2 cells; BDNF expression; conditions: cited from earlier work

Substance: GPBP68–88: fragment of the guinea pig myelin basic protein (HYGSLPQKSQRSQDENPVVHF; UniProt P25188 68-88, looked up, fragment)
- capability to induce EAE in DA rats [1]: slightly

Substance: MBP62–75: major encephalitogenic peptide in DA rats (WLKQSRSPLPSHAR; UniProt P02688 62-75, looked up, fragment)
- immunodominance of encephalitogenic peptide in DA rats [1]: not immunodominant

Substance: MDHARHGFLPRH
- binding of autoAbs [2]: not detected

Substance: p1: immunodominant MBP peptide MBP46–62, as such (without liposomes) (FGEADANQNNGTSSQDT; UniProt P02686 46-62, looked up, fragment)
- therapeutic effect on EAE [3]: no detectable therapeutic effect
- disease course / therapeutic effect in words [4]: no therapeutic effect; also recorded: no detectable therapeutic activity
- delta: ranking of overall difference in MDS from the placebo group [4]: p1 ≪ p2 mSUV ≈ p3 mSUV < p1 mSUV ≈ Copaxone < p123 mSUV

Substance: glatiramer acetate [Copaxone]
- median maximum disease score vs placebo ([4]; 6 daily s.c. injections from d 7, Wilcoxon test, P < 0.05): significantly differed from the placebo group
- disease course / therapeutic effect in words [4]: significantly suppressed protracted EAE
- delta: ranking of overall difference in MDS from the placebo group [4]: p1 ≪ p2 mSUV ≈ p3 mSUV < p1 mSUV ≈ Copaxone < p123 mSUV
- degree of demyelination, luxol fast blue staining [5]: reduced
- serum concentration of autoAbs to full-length MBP [6]: significant decrease
- serum autoAbs to MBP epitope 81–103 [7]: down-regulated
- serum autoAbs to MBP epitope 146–170 [8]: down-regulated
- IL-2 in spinal cord [9]: significantly down-regulated
- IFNγ in spinal cord [10]: significantly down-regulated
- BDNF in CNS [11]: enhanced production of BDNF
- induction of regulatory Th2 cells, cytokines and BDNF [12]: known to stimulate BDNF expression
- induction of regulatory Th2 cells, cytokines and BDNF ([12]; listed as glatiramer acetate): induces the population of regulatory Th2 cells to become capable of crossing the BBB and producing anti-inflammatory cytokines IL-4, IL-6, IL-10, and brain-derived neurotrophic factor

Substance: GPBP62–84: fragment of the guinea pig myelin basic protein (HAARTTHYGSLPQKSQRSQDENP; UniProt P25188 62-84, looked up, fragment)
- capability to induce EAE in DA rats [1]: capable to induce EAE in DA rats
